Experimental data from ChEMBL document CHEMBL1671781, “Discovery and biological characterization of (2R,4S)-1'-acetyl-N-{(1R)-1-[3,5-bis(trifluoromethyl)phenyl]ethyl}-2-(4-fluoro-2-methylphenyl)-N-methyl-4,4'-bipiperidine-1-carboxamide as a new potent and selective neurokinin 1 (NK1) receptor antagonist clinical candidate” (J Med Chem, 2011).
Calls of active or inactive are those of the source. No cut-off for these calls is given here.

Experiments:
Meriones unguiculatus [1] = test: Inhibition of GR73632-induced foot tapping in orally dosed Mongolian gerbil after 1 hr; format: functional; conditions: po, read-out: ID50 (the source's name)
Outline: (§1)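 GR73632 (3 pmol/5 μL) injected icv into the lateral ventricle of Mongolian gerbils; after 1 min recovery, hind foot tapping timed for 3 min (max 180 s). Oral compound or vehicle (10 mL/kg) given 1, 4, 8 or 24 h beforehand, at least seven animals per group.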

Substance-P receptor = Substance-P receptor (Homo sapiens, UniProt P25103); test: Displacement of [3H]SP from human NK1 receptor expressed in CHO cells by liquid scintillation counting; format: cell-based
Chain of Substance-P receptor (P25103 whole entry): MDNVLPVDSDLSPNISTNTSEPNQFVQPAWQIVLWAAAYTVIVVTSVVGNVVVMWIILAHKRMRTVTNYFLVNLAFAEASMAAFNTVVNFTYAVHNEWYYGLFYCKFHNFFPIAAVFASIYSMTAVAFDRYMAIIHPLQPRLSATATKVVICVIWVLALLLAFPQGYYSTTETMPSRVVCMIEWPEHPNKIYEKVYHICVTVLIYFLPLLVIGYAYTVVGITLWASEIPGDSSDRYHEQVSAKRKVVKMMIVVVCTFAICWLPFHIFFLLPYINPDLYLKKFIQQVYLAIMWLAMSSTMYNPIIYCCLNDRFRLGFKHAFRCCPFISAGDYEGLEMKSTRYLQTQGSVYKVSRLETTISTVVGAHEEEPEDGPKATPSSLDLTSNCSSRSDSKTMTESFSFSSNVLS

Meriones unguiculatus [2] = test: Inhibition of GR73632-induced foot tapping in orally dosed Mongolian gerbil after 4 hrs; format: functional; conditions: po, read-out: ID50 (the source's name); outline: as §1
[3] = Half life in marmoset at 1 mg/kg, iv; format: ADME, organism-based, Callithrix jacchus; parameters: dose 1 mg/kg, route intravenous; conditions: in vivo
[4] = Binding affinity to calcium channel L type benzodiazepine binding site
[5] = Half life in mouse at 2 mg/kg, po; format: ADME, organism-based; parameters: dose 2 mg/kg, route oral; conditions: in vivo
Outline: (§2)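 Mice given 1 mg/kg iv and 2 mg/kg po using a composite design, three animals per time point (n = 21 per arm). Blood collected at nominal times, plasma prepared by centrifugation and analysed by protein precipitation plus HPLC-MS/MS; parameters derived from plasma concentrations.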

Mus musculus = test: Volume of distribution at steady state in mouse at 2 mg/kg, po; format: ADME, organism-based; parameters: dose 2 mg/kg, route oral; conditions: in vivo
[6] = Binding affinity to sodium channel site 2
[7] = target: Sigma non-opioid intracellular receptor 1 (Homo sapiens, UniProt Q99720); test: Binding affinity to sigma 1 receptor
Chain of Sigma non-opioid intracellular receptor 1 (Q99720 whole entry): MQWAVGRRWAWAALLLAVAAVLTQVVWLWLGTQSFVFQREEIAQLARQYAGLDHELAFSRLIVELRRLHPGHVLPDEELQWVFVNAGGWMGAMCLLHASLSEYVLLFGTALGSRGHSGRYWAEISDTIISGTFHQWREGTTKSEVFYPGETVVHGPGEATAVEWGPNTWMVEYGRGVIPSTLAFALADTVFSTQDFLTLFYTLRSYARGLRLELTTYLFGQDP

Meriones unguiculatus [8] = test: Toxicity in Mongolian gerbil assessed as abnormal behavior at 0.3 to 1 mg/kg, po; format: organism-based; parameters: dose 0.3-1 mg/kg, route oral; conditions: in vivo
Outline: (§3)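 Gerbil social interaction arena, po dosing 1 h pretest (0.1, 0.3, 1.0 mg/kg; 10 mL/kg; 10 per group). Abnormal behaviours noted during the 5 min session; sedation checked as locomotor activity scored by line crossing. Compared with vehicle by one-way ANOVA plus Dunnett's test or paired t test.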

[9] = Plasma clearance in cynomolgus monkey at 1 mg/kg, iv; format: ADME, organism-based, Macaca fascicularis; parameters: dose 1 mg/kg, route intravenous
Meriones unguiculatus [10] = test: Toxicity in Mongolian gerbil assessed as locomotor activity at 1 mg/kg, po; format: functional, organism-based; parameters: dose 1 mg/kg; outline: as §3
Meriones unguiculatus [11] = test: Inhibition of GR73632-induced foot tapping in sc dosed Mongolian gerbil after 1 hr; format: functional; conditions: read-out: ID50 (the source's name)
Outline: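 Gerbil foot tapping model: icv GR73632 3 pmol/5 μL into the lateral ventricle, tapping recorded for 3 min after 1 min recovery. Compound given sc 1 h before agonist, seven animals per group.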

[12] = Half life in rat at 1 mg/kg, iv and po; format: ADME, organism-based; parameters: dose 1 mg/kg, route oral; conditions: in vivo
Outline: (§4)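 Rats (n = 6) were dosed at 1 mg/kg iv bolus and po by gavage. Serial blood sampling; plasma obtained by centrifugation, then protein precipitation and HPLC-MS/MS quantitation. PK parameters calculated from plasma concentrations.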

Meriones unguiculatus [13] = test: Inhibition of GR73632-induced foot tapping in orally dosed Mongolian gerbil after 8 hrs; format: functional; conditions: po, read-out: ID50 (the source's name); outline: as §1
[14] = Half life […] cynomolgus monkey at 1 mg/kg, iv; format: ADME, organism-based, Macaca fascicularis; parameters: dose 1 mg/kg, route intravenous; conditions: in vivo
[15] = Plasma clearance in marmoset at 1 mg/kg, iv; format: ADME, organism-based, Callithrix jacchus; parameters: dose 1 mg/kg, route intravenous
[16] = Half life in dog at 0.5 mg/kg, iv; format: ADME, organism-based, Canis lupus familiaris; parameters: dose 0.5 mg/kg, route intravenous; conditions: in vivo
Outline: (§5)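 Dog (n = 6), cynomolgus monkey (n = 3) and marmoset (n = 3) received an iv bolus at 0.5 mg/kg and po gavage at 1 mg/kg. Serial blood samples taken, spun to plasma, and assayed after protein precipitation by HPLC-MS/MS; parameters derived from plasma concentrations.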

[17] = Bioavailability in dog at 0.5 mg/kg, iv; format: ADME, organism-based, Canis lupus familiaris; conditions: in vivo; outline: as §5
[18] = Oral bioavailability in mouse at 2 mg/kg; format: ADME, organism-based; conditions: in vivo; outline: as §2
Meriones unguiculatus [19] = test: Inhibition of GR73632-induced foot tapping in orally dosed Mongolian gerbil after 24 hrs; format: functional; conditions: po, read-out: ID50 (the source's name); outline: as §1
Meriones unguiculatus [20] = test: Antidepressant activity against po dosed Mongolian gerbil assessed as increase in social interaction time; format: functional, organism-based
Outline: (§6)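 Pairs of unfamiliar male Mongolian gerbils (50-70 g), matched for treatment, placed in arena centre; active social interaction (sniffing, following, partner grooming, wrestling) scored for 5 min. Dosing 1 h before test, po at 0.1, 0.3 and 1.0 mg/kg (10 mL/kg), randomized, 10 animals per group. One-way ANOVA with Dunnett's test or paired t test versus vehicle.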

[21] = Plasma clearance in dog at 0.5 mg/kg, iv; format: ADME, organism-based, Canis lupus familiaris; parameters: dose 0.5 mg/kg, route intravenous; outline: as §5
Meriones unguiculatus [22] = test: Antidepressant activity against Mongolian gerbil assessed as increase in social interaction time at 0.3 to 1 mg/kg, po; format: functional, organism-based; outline: as §6
[23] = Binding affinity to calcium channel L type dihydropyridine binding site
[24] = Bioavailability in marmoset at 1 mg/kg, iv; format: ADME, organism-based, Callithrix jacchus; conditions: in vivo
[25] = Bioavailability in cynomolgus monkey at 1 mg/kg, iv; format: ADME, organism-based, Macaca fascicularis; conditions: in vivo
[26] = Volume of distribution at steady state in cynomolgus monkey at 1 mg/kg, iv; format: ADME, organism-based, Macaca fascicularis; parameters: dose 1 mg/kg, route intravenous; conditions: in vivo, read-out: Vdss
[27] = Volume of distribution at steady state in marmoset at 1 mg/kg, iv; format: ADME, organism-based, Callithrix jacchus; parameters: dose 1 mg/kg, route intravenous; conditions: in vivo, read-out: Vdss
Rattus norvegicus = test: Volume of distribution at steady state in rat at 1 mg/kg, iv and po; format: ADME, organism-based; parameters: dose 1 mg/kg, route oral; conditions: in vivo; outline: as §4
[28] = Oral bioavailability in rat at 1 mg/kg; format: ADME, organism-based; conditions: in vivo; outline: as §4
Meriones unguiculatus [29] = test: Antidepressant activity against po dosed Mongolian gerbil assessed as increase in social interaction time at 1 mg/kg, po (Rbv = 19+/-1.2seconds); format: functional; outline: as §6
[30] = Volume of distribution at steady state in dog at 0.5 mg/kg, iv; format: ADME, organism-based, Canis lupus familiaris; parameters: dose 0.5 mg/kg, route intravenous; conditions: in vivo, read-out: Vdss; outline: as §5
[31] = Plasma clearance in mouse at 2 mg/kg, po; format: ADME, organism-based; parameters: dose 2 mg/kg, route oral

## Cc1cc(F)ccc1[C@H]1C[C@@H](N(C)C)CCN1C(=O)N(C)Cc1cc(C(F)(F)F)cc(C(F)(F)F)c1
Meriones unguiculatus [1]
  ED50: 0.26 mg/kg
Substance-P receptor
  Ki: 0.0794 nM

## Cc1cc(F)ccc1[C@H]1C[C@@H](N(C)C)CCN1C(=O)N(C)[C@H](C)c1cc(C(F)(F)F)cc(C(F)(F)F)c1
Meriones unguiculatus [1]
  ED50: 0.9 mg/kg
Substance-P receptor
  Ki: 0.24 nM

## Cc1cc(F)ccc1[C@H]1C[C@H](N(C)C)CCN1C(=O)N(C)[C@H](C)c1cc(C(F)(F)F)cc(C(F)(F)F)c1
Substance-P receptor
  Ki: 0.933 nM

## Cc1cc(F)ccc1[C@H]1C[C@@H](N2CCC2)CCN1C(=O)N(C)Cc1cc(C(F)(F)F)cc(C(F)(F)F)c1
Meriones unguiculatus [2]
  ED50: 0.13 mg/kg
Substance-P receptor
  Ki: 0.0813 nM

## Cc1cc(F)ccc1[C@H]1C[C@@H](N2CCC2)CCN1C(=O)N(C)[C@H](C)c1cc(C(F)(F)F)cc(C(F)(F)F)c1
Substance-P receptor
  Ki: 0.178 nM

## Cc1cc(F)ccc1[C@H]1C[C@H](N2CCC2)CCN1C(=O)N(C)[C@H](C)c1cc(C(F)(F)F)cc(C(F)(F)F)c1
Substance-P receptor
  Ki: 0.646 nM

## Cc1cc(F)ccc1[C@H]1C[C@@H](N2CCCC2)CCN1C(=O)N(C)Cc1cc(C(F)(F)F)cc(C(F)(F)F)c1
Meriones unguiculatus [1]
  ED50: 0.3 mg/kg
Substance-P receptor
  Ki: 0.275 nM

## Cc1cc(F)ccc1[C@H]1C[C@@H](N2CCCC2)CCN1C(=O)N(C)[C@H](C)c1cc(C(F)(F)F)cc(C(F)(F)F)c1
Meriones unguiculatus [1]
  ED50: 0.92 mg/kg
Substance-P receptor
  Ki: 0.141 nM

## Cc1cc(F)ccc1[C@H]1C[C@H](N2CCCC2)CCN1C(=O)N(C)[C@H](C)c1cc(C(F)(F)F)cc(C(F)(F)F)c1
Meriones unguiculatus [2]
  ED50: > 1 mg/kg
Substance-P receptor
  Ki: 0.2 nM

## CC(=O)N1CCN([C@H]2CCN(C(=O)N(C)Cc3cc(C(F)(F)F)cc(C(F)(F)F)c3)[C@@H](c3ccc(F)cc3C)C2)CC1
Meriones unguiculatus [1]
  ED50: 0.09 mg/kg
Substance-P receptor
  Ki: 0.117 nM

## CC(=O)N1CCN([C@@H]2CCN(C(=O)N(C)[C@H](C)c3cc(C(F)(F)F)cc(C(F)(F)F)c3)[C@@H](c3ccc(F)cc3C)C2)CC1
Meriones unguiculatus [1]
  ED50: > 0.3 mg/kg

## CN[C@H]1CCN(C(=O)N(C)Cc2cc(C(F)(F)F)cc(C(F)(F)F)c2)[C@@H](c2ccc(F)cc2C)C1
Substance-P receptor
  Ki: 0.2 nM

## Cc1cc(F)ccc1[C@H]1C[C@@H](NC2CC2)CCN1C(=O)N(C)[C@H](C)c1cc(C(F)(F)F)cc(C(F)(F)F)c1
Meriones unguiculatus [2]
  ED50: 0.39 mg/kg
Substance-P receptor
  Ki: 0.324 nM

## Cc1cc(F)ccc1[C@H]1C[C@@H](NC2CCC2)CCN1C(=O)N(C)[C@H](C)c1cc(C(F)(F)F)cc(C(F)(F)F)c1
Substance-P receptor
  Ki: 0.17 nM

## COCCN[C@H]1CCN(C(=O)N(C)[C@H](C)c2cc(C(F)(F)F)cc(C(F)(F)F)c2)[C@@H](c2ccc(F)cc2C)C1
Substance-P receptor
  Ki: 0.209 nM

## CC(=O)N1CCN([C@H]2CCN(C(=O)N(C)[C@H](C)c3cc(C(F)(F)F)cc(C(F)(F)F)c3)[C@@H](c3ccc(F)cc3C)C2)CC1 [CASOPITANT]
[3]
  half-life: 1.7 h
[4]
  Ki: 8780 nM
[5]
  half-life: 1.1 h
Mus musculus
  Vdss: 4 L/kg
[6]
  Ki: 4220 nM
[7]
  Ki: 2980 nM
Meriones unguiculatus [8]
  Activity: Non-toxic
[9]
  clearance: 1.56 L/h/kg
Meriones unguiculatus [10]
  Activity: Not toxic
Meriones unguiculatus [1]
  ED50: 0.08 mg/kg
Meriones unguiculatus [11]
  ED50: 0.05 mg/kg
[12]
  half-life: 1.8 h
Meriones unguiculatus [13]
  ED50: 0.19 mg/kg
[14]
  half-life: 2.1 h
[15]
  clearance: 1.74 L/h/kg
[16]
  half-life: 4.5 h
[17]
  bioavailability: 34%
[18]
  bioavailability: 21%
Meriones unguiculatus [19]
  ED50: 1.1 mg/kg
Meriones unguiculatus [20]
  Activity: Dose-dependent effect
[21]
  clearance: 0.6 L/h/kg
Meriones unguiculatus [22]
  Activity: Active
[23]
  Ki: 6580 nM
[24]
  bioavailability: 14%
[25]
  bioavailability: 8%
[26]
  Vd: 3 L/kg
[27]
  Vd: 3.1 L/kg
Rattus norvegicus
  Vdss: 3.2 L/kg
[28]
  bioavailability: 8%
Meriones unguiculatus [29]
  Time: 36.6 s
[30]
  Vd: 1.9 L/kg
[31]
  CL/F: 7.2 L/h/kg

## Cc1cc(F)ccc1[C@H]1CNCCN1C(=O)N(C)[C@H](C)c1cc(C(F)(F)F)cc(C(F)(F)F)c1 [VESTIPITANT]
Meriones unguiculatus [1]
  ED50: 0.014 mg/kg
